The values below come from PMC3286593 (Cancer Chemotherapy and Pharmacology, 2011).

Series [1] concerns patients with advanced solid malignancies. Put plainly: Phase I 3 + 3 dose escalation: MTD and dose-limiting toxicities. The class given is in vivo, human. Particulars: for Pemetrexed dose at MTD: q3w; for MTD of sunitinib: with pemetrexed 500 mg/m^2 q3w. In outline: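 Open-label multicentre 3 + 3 escalation. […] A DLT was a grade 3/4 drug-related toxicity in cycle 1 (NCI CTCAE v3.0). MTD was the highest dose with 0/3 or ≤1/6 DLTs.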

Series [2] deals with NSCLC NCI-H460 xenograft models. The following applies: cited from earlier work.
In series [3] the test system is patients with advanced solid malignancies. The series is described as follows: Dose delays, dose reductions and relative dose intensity. The series is classed as in vivo, human. Particulars: for Cycles with dose reductions: Schedule 2/1. In a few lines: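 Grade 3/4 toxicity attributed to either drug allowed intra-patient dose reduction at the investigator's discretion, up to 2 reductions per drug. […] Relative dose intensity was actual/intended dose intensity. Results were summarised descriptively per cycle and per patient.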

Series [4] concerns VEGFR and PDGFR phosphorylation. Particulars: cited from earlier work.
In series [5] the test system is patients with advanced solid malignancies. The series is described as follows: Safety: adverse events. The series is classed as in vivo, human.
Another series deals with NSCLC. The following applies: single-agent sunitinib on Schedule 4/2; cited from earlier work.
Where [6] appears, read: NSCLC expansion cohort (n = 15).

Molecules are shown by their SMILES.

Turning to `Nc1nc2[nH]cc(CCc3ccc(C(=O)N[C@@H](CCC(=O)O)C(=O)O)cc3)c2c(=O)[nH]1` [pemetrexed], the “Pemetrexed dose at MTD” value in series [1] (with sunitinib 37.5 mg/day CDD schedule) was 500 mg/m^2. In addition, the “Pemetrexed dose at MTD” value in series [1] (with sunitinib 50 mg/day Schedule 2/1) worked out at 500 mg/m^2. In series [2], the “Effect on antitumor activity of sunitinib” value is given as “enhanced its antitumor activity”. Moreover, in series [3] (CDD schedule MTD), the “Patients with a pemetrexed dose delay” value was 12 patients and the “Patients with a pemetrexed dose reduction to 400 mg/m^2” value came to 6 patients. In series [3] (NSCLC expansion cohort), the “Cycles with pemetrexed dose reduction” value stood at 6 cycles and the “Patients with at least one pemetrexed dose reduction to 400 mg/m^2” value amounted to 3 patients. For the same compound, the “Cycles with dose reductions” value in series [3] came out at 3 cycles. In series [3] (original CDD schedule MTD), the “Cycles with pemetrexed dose reduction” value worked out at 13 cycles.
Take `CCN(CC)CCNC(=O)c1c(C)[nH]c(/C=C2\C(=O)Nc3ccc(F)cc32)c1C` [sunitinib]: the results for the MTD of sunitinib in series [1] (CDD schedule) and in series [1] (Schedule 2/1) were 37.5 mg/day and 50 mg/day, respectively. Moreover, in series [4], the “Target plasma concentrations required to inhibit VEGFR and PDGFR phosphorylation” value was 50 to 100 ng/mL. Moreover, the “Serious AEs considered related to sunitinib treatment” value in series [5] (CDD schedule at the MTD, one event of each in separate patients) was “febrile neutropenia (DLT), pancreatitis, pain, gastroenteritis, and muscular weakness”; in series [5] (Schedule 2/1, all n = 1), “febrile neutropenia (DLT), tumor perforation, and pyrexia”. The ORR in the series on NSCLC was 11.1%. Further, the Tumor growth entry in series [2] is reported as “decreased tumor growth”. In series [3] (CDD schedule MTD), the “Patients with a sunitinib dose reduction to 25 mg” value is given as 12 patients. In addition, the “Patients with at least one sunitinib dose delay” value in series [3] (CDD schedule MTD) was found to be 12 patients. Moreover, in series [3] (CDD schedule MTD, abdominal pain, seizure, thrombocytopenia), the “Patients who discontinued sunitinib due to AEs” value was “Three”. Further, the “Cycles with sunitinib dose reductions” value amounted to 22 cycles in series [3] (setting [6]) and 23 cycles in series [3] (original CDD schedule MTD cohort (n = 7)). Moreover, the “Patients with at least one sunitinib dose reduction to 25 mg” value in series [3] (setting [6]) came to 7 patients. The “Cycles with dose reductions” value in series [3] turned out to be 6 cycles.
